Experimental findings from ChEMBL document CHEMBL4823325, “Synthesis of Benzoazepine Derivatives via Azide Rearrangement and Evaluation of Their Antianxiety Activities” (ACS Med Chem Lett, 2021) are described below.

One data set has as its system HEK293. Put plainly: Cytotoxicity against human HEK293 cells assessed as reduction in cell viability measured after 24 hrs by MTT assay. Format: cell-based. The settings on record: HEK293, 24 h. A general note: Tetrazolium dyes change colour on reduction, which living cells bring about.
The test system of data set [1] is Rattus norvegicus. Put plainly: Induction of hyperlocomotor activity in restraint stress induced anxiety Wistar rat model assessed as increase in total lines crossed at 2 mg/kg, po measured after 30 mins by open field test. The data set is classed as functional, organism-based. In outline: (§1)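 Restraint stress was applied by immobilization in a plastic restrainer for 2 h/day over 14 days. Rats received 2 mg/kg 30 min before the open field test, six per group. Inner zone time was scored as the anxiety measure and the number of total lines crossed as locomotor activity. Groups were compared with nonstressed vehicle and stressed vehicle groups.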

The subject of data set [2] is Rattus norvegicus. The experiment in a line: Anxiolytic activity in restraint stress induced anxiety Wistar rat model assessed as decrease in anxiety index at 2 mg/kg, po measured after 30 mins by elevated plus maze test. The data set is classed as functional, organism-based. In short, it runs like this: (§2)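 Rats were stressed by immobilization in a plastic restrainer for 2 h/day for 14 days. Test compounds were given at 2 mg/kg 30 min before the elevated plus maze, six rats per group. Read-outs were percent open arm entry, percent open arm time and anxiety index (higher index means more anxiety). Groups were compared with nonstressed vehicle and stressed vehicle groups.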

The subject of data set [3] is Rattus norvegicus. Put plainly: Anxiolytic activity in restraint stress induced anxiety Wistar rat model assessed as increase in open arm entry at 2 mg/kg, po measured after 30 mins by elevated plus maze test. The data set is classed as functional, organism-based. In short, it runs like this: as §2
In data set [4] the test system is Rattus norvegicus. The experiment in a line: Anxiolytic activity in restraint stress induced anxiety Wistar rat model assessed as increase in time spent in open arm at 2 mg/kg, po measured after 30 mins by elevated plus maze test. Format: functional, organism-based. In short, it runs like this:
as §2

For data set [5], the system named is Rattus norvegicus. Put plainly: Anxiolytic activity in restraint stress induced anxiety Wistar rat model assessed as increase in time spent in inner zone at 2 mg/kg, po measured after 30 mins by open field test. The data set is classed as functional, organism-based. In outline: as §1
Data set [6] can be described thus: Effect on locomotor activity in normal Wistar rat assessed as effect on total open arm entry at 2 mg/kg, po measured after 30 mins by elevated plus maze test. The settings on record: in vivo, 0.5 h.
The subject of data set [7] is Rattus norvegicus. The experiment in a line: Anxiolytic activity in restraint stress induced anxiety Wistar rat model assessed as decrease in time spent in outer zone at 2 mg/kg, po measured after 30 mins by open field test. The data set is classed as functional, organism-based. In outline: (§3)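 Open field test in rats stressed by immobilisation in a plastic restrainer for 2 h/day for 14 days, with non-stressed controls. Animals received 2 mg/kg acutely 30 min before testing, six rats per group. Readouts were inner zone time, outer zone time, total lines crossed (locomotion) and rearing (exploration).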

Data set [8] deals with Rattus norvegicus. The experiment in a line: Anxiolytic activity in restraint stress induced anxiety Wistar rat model assessed as decrease in rearing behaviour at 2 mg/kg, po measured after 30 mins by open field test. Format: functional, organism-based. In outline: as §3

The term IC50 denotes the concentration that inhibits the measured activity by half.

The source made the active and inactive calls. The rule behind the calls is not given here.

As to `Clc1ccc2c(c1)NCc1ccc(Oc3ccccc3)cc1C2`, in the data set with HEK293, the IC50 stood at 14.2 µM. For the same molecule, the result in the data set on Rattus norvegicus [1], in the data set with Rattus norvegicus [2], with Rattus norvegicus [3], in the data set on Rattus norvegicus [4] and in the data set on Rattus norvegicus [5] was Active. Besides, the Activity entry in data set [6] is “Non-Toxic”.

With `COc1ccc2c(c1)Cc1ccc(Cl)cc1NC2`, the IC50 in the data set with HEK293 was found to be 12.6 µM. Further, the result in the data set with Rattus norvegicus [1], in the data set on Rattus norvegicus [2], in the data set with Rattus norvegicus [3], with Rattus norvegicus [4] and in the data set on Rattus norvegicus [5] was Active. Besides, the Activity entry in [6] is given as “Non-Toxic”.

Consider `Fc1cccc2c1NCc1ccc(Oc3ccccc3)cc1C2`, for which the IC50 with HEK293 is 13.7 µM. In addition, the outcome in the data set with Rattus norvegicus [1], with Rattus norvegicus [2], with Rattus norvegicus [3], in the data set with Rattus norvegicus [4] and with Rattus norvegicus [5] was Active. Moreover, in data set [6], the Activity entry is listed as “Non-Toxic”.

With `c1ccc(Oc2ccc3c(c2)Cc2ccccc2NC3)cc1`, the half-inhibitory concentration (IC50) in the data set with HEK293 turned out to be 4.43 µM.

Regarding `COc1ccc2c(c1)Cc1ccc(OC)cc1NC2`, the IC50 in the data set on HEK293 turned out to be 1.09 µM.

On to `COc1cc2c(c(OC)c1)CNc1ccccc1C2`, for which the IC50 with HEK293 came to 6.44 µM.

Take `COc1ccc2c(c1)Cc1cccc(F)c1NC2`: the concentration for half-maximal inhibition (IC50) in the data set on HEK293 turned out to be 6.19 µM.

Take `COc1ccc2c(c1)Cc1cc3c(cc1NC2)OCO3`: the concentration for half-maximal inhibition (IC50) in the data set on HEK293 amounted to 14.5 µM.

`COc1ccc2c(c1)NCc1ccc(Oc3ccccc3)cc1C2`: in the data set on HEK293, the half-maximal inhibitory concentration (IC50) was determined as 2.12 µM.

In the case of `COc1ccc2c(c1)Cc1ccccc1NC2`, the IC50 in the data set on HEK293 came to 65.7 µM. Further, the result in the data set with Rattus norvegicus [1], in the data set on Rattus norvegicus [2], in the data set on Rattus norvegicus [3], in the data set with Rattus norvegicus [4] and in the data set on Rattus norvegicus [5] was Active. Also, the Activity entry in data set [6] is reported as “Non-Toxic”.

Regarding `COc1ccc2c(c1)Cc1cc(Cl)ccc1NC2`, the half-inhibitory concentration (IC50) in the data set with HEK293 amounted to 2.29 µM.

As to `COc1ccc2c(c1)CCc1ccccc1NC2`, in the data set with HEK293, the 50% inhibitory concentration (IC50) is 14.1 µM.

For `COc1ccc2c(c1)Cc1c(F)cccc1NC2`, in the data set with HEK293, the IC50 stood at 0.77 µM.

Take `COc1ccc2c(c1)Cc1cc(F)ccc1NC2`: the concentration for half-maximal inhibition (IC50) in the data set with HEK293 came out at 0.16 µM. Moreover, the outcome in the data set with Rattus norvegicus [1], in the data set on Rattus norvegicus [2], in the data set on Rattus norvegicus [3], with Rattus norvegicus [4] and in the data set with Rattus norvegicus [5] was Active. Besides, the Activity result in [6] is “Non-Toxic”.

Turning to `CN1C(=O)CN=C(c2ccccc2)c2cc(Cl)ccc21` [DIAZEPAM], in the data set with HEK293, the IC50 worked out at 87.9 µM. The result in the data set on Rattus norvegicus [1], in the data set with Rattus norvegicus [2], in the data set with Rattus norvegicus [3], in the data set on Rattus norvegicus [4], in the data set on Rattus norvegicus [5] and in the data set on Rattus norvegicus [7] was Active. Besides, in the data set with Rattus norvegicus [8], the outcome was Active.
